Key:
[1] = MRTinfinity in ICR mouse plasma at 10 mg/kg, ip measured upto 8 hrs by LC-MS/MS analysis; type: ADME, organism-based
Summary of the method: (§1)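 Male ICR mice, 7–8 weeks, 30 ± 5 g; single dose 1 mg/kg iv or 10 mg/kg ip (n = 4 each). Carotid artery blood at 0, 0.08 (iv only), 0.25, 0.5, 1, 2, 4, 6, 8 h. Plasma precipitated with acetonitrile containing internal standard, quantified by LC–MS/MS. Parameters by non-compartmental analysis; AUClast by trapezoidal rule; values mean ± SD.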

[2] = target: 5-hydroxytryptamine receptor 7 (Homo sapiens, UniProt P34969); assay: Agonist activity at 5-HT7R (unknown origin) transfected in HEK293 cells expressing tTA-dependent luciferase reporter and beta arrestin 2-TEV fusion gene assessed as beta arrestin recruitment incubated for 22 hrs by Tango assay; type: functional, cell-based; settings: hek293
[3] = test system: Mus musculus; assay: Effect on shank3-/- mouse model of autism spectrum disorder assessed as time taken for duration of self grooming at 5 mg/kg, ip after 30 mins under 40 lux lighting (reference value: 224 +/- 47.4 sec); type: functional; settings: 0.5 h
[4] = target: CYP2D6 (Homo sapiens, UniProt P10635); assay: Inhibition of CYP2D6 in human liver microsomes assessed as remaining activity at 10 uM using dextromethorphan as substrate preincubated for 5 mins followed by addition of NADPH generating system and incubated for 15 mins by LC/MS relative to control; type: ADME; settings: probe dextromethorphan, time 20 min, read-out: Activity
Summary of the method: (§2)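 Human liver microsomes (0.25 mg/mL) in 0.1 M phosphate pH 7.4 with a five-substrate cocktail: phenacetin 50 μM, diclofenac 10 μM, S-mephenytoin 100 μM, dextromethorphan 5 μM, midazolam 2.5 μM. Compound at 0 (control) or 10 μM. Preincubated 5 min at 37 °C, NADPH-generating system added, 15 min at 37 °C. Stopped with acetonitrile plus internal standard; substrate metabolites measured by LC/MS.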

[5] = Bioavailability in ICR mouse plasma at 10 mg/kg, ip measured upto 8 hrs by LC-MS/MS analysis; type: ADME, organism-based; summary of the method: as §1
[6] = target: 5-hydroxytryptamine receptor 1E (Homo sapiens, UniProt P28566); assay: Binding affinity to 5-HT1ER (unknown origin)
Summary of the method: (§3)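 Run by the NIMH Psychoactive Drug Screening Program as competition radioligand binding on crude membranes of cells expressing the recombinant receptor. Eleven dilutions (0.05 nM–50 μM, prepared at 5× assay concentration) were made in 50 mM Tris-HCl, 10 mM MgCl₂, 1 mM EDTA, pH 7.4. Incubation was 1.5 h at rt in the dark, followed by GF/B filtration (0.3% PEI) and scintillation counting. IC₅₀ was converted to Ki; at least triplicate.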

[7] = Half life in ICR mouse plasma at 1 mg/kg, iv measured upto 8 hrs by LC-MS/MS; type: ADME, organism-based; summary of the method: as §1
[8] = target: T1, 5-hydroxytryptamine receptor 3A (Homo sapiens, UniProt P46098); assay: Binding affinity to 5-HT3R (unknown origin); summary of the method: as §3
T1 sequence (P46098 whole entry): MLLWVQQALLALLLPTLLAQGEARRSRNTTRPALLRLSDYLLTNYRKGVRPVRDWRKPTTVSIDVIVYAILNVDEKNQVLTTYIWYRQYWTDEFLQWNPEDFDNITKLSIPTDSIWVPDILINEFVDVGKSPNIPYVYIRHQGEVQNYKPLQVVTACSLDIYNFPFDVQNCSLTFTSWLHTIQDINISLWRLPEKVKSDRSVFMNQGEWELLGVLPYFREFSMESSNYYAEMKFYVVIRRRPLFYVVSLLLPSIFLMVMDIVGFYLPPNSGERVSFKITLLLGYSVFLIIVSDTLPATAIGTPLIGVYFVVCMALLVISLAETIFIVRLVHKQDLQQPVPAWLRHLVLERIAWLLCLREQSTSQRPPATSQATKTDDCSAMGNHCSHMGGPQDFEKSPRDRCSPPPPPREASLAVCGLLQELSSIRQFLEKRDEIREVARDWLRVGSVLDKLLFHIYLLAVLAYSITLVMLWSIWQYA

[9] = target: T2, 5-hydroxytryptamine receptor 1A (Homo sapiens, UniProt P08908); assay: Binding affinity to 5-HT1AR (unknown origin); summary of the method: as §3
T2 sequence (P08908 whole entry): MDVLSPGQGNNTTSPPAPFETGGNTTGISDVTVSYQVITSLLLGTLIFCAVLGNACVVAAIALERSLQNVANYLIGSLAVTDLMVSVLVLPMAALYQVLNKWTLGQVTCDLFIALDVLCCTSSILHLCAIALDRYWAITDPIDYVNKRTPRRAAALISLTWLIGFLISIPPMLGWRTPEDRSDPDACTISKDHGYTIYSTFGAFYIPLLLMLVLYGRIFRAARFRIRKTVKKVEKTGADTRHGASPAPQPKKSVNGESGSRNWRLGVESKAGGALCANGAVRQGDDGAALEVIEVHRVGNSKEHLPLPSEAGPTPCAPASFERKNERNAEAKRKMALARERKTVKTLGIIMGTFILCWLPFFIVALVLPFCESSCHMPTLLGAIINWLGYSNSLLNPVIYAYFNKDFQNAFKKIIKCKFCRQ

[10] = target: CYP2C19 (Homo sapiens, UniProt P33261); assay: Inhibition of CYP2C19 in human liver microsomes assessed as remaining activity at 10 uM using S-mephenytoin as substrate preincubated for 5 mins followed by addition of NADPH generating system and incubated for 15 mins by LC/MS relative to control; type: ADME; settings: probe S-mephenytoin, time 20 min, read-out: Activity; summary of the method: as §2
[11] = target: 5-hydroxytryptamine receptor 2B (Homo sapiens, UniProt P41595); assay: Binding affinity to 5-HT2BR (unknown origin); summary of the method: as §3
[12] = AUClast in ICR mouse plasma at 1 mg/kg, iv measured upto 8 hrs by LC-MS/MS analysis; type: ADME, organism-based; set-up: route intravenous, dose 1 mg/kg, time <=8; summary of the method: as §1
[13] = Clearance in ICR mouse plasma at 1 mg/kg, iv measured upto 8 hrs by LC-MS/MS analysis; type: ADME, organism-based; summary of the method: as §1
[14] = target: T3, 5-hydroxytryptamine receptor 2C (Homo sapiens, UniProt P28335); assay: Binding affinity to 5-HT2CR (unknown origin); summary of the method: as §3
T3 sequence (P28335 whole entry): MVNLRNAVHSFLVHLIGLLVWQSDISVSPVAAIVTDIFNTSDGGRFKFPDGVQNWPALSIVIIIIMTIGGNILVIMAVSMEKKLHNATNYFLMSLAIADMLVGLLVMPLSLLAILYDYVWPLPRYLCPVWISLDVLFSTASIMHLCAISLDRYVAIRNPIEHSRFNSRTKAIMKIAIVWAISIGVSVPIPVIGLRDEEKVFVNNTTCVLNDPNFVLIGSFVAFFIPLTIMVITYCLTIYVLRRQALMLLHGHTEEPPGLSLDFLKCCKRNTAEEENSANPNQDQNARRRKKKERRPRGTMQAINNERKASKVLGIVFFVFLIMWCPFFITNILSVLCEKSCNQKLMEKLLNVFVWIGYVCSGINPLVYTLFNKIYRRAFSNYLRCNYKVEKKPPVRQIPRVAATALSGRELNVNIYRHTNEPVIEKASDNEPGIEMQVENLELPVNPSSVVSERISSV

[15] = test system: Mus musculus; assay: Effect on wild type mouse assessed as time taken for duration of self grooming at 5 mg/kg, ip after 30 mins under 40 lux lighting (reference value: 43.7 +/- 10.8 sec); type: functional; settings: 0.5 h

Sequence of CYP2D6 (P10635 whole entry): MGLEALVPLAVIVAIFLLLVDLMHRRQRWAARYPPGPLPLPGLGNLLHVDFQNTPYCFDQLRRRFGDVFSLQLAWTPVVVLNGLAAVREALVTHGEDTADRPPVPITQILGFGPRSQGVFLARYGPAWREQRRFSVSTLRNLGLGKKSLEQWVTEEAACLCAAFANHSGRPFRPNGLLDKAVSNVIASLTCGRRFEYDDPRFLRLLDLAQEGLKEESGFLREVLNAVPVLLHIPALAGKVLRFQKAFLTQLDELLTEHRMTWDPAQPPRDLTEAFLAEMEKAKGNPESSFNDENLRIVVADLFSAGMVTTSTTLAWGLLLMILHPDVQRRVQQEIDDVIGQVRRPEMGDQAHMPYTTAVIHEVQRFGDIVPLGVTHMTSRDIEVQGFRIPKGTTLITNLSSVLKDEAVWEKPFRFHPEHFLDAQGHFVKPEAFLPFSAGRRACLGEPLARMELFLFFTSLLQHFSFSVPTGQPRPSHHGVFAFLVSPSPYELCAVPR
Sequence of CYP2C19 (P33261 whole entry): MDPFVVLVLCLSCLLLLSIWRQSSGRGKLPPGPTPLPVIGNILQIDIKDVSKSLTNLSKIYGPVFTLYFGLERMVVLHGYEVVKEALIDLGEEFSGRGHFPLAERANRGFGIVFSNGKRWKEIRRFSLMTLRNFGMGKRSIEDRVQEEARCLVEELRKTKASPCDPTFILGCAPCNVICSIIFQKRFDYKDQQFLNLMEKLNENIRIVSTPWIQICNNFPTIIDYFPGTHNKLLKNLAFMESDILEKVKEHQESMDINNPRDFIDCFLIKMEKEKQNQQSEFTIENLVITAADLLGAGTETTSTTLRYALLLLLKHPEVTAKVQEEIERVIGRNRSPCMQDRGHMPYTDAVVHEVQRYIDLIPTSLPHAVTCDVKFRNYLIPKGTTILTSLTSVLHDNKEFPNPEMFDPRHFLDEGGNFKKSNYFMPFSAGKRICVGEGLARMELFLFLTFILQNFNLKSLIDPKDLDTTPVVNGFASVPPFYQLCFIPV
Sequence of 5-hydroxytryptamine receptor 2B (P41595 whole entry): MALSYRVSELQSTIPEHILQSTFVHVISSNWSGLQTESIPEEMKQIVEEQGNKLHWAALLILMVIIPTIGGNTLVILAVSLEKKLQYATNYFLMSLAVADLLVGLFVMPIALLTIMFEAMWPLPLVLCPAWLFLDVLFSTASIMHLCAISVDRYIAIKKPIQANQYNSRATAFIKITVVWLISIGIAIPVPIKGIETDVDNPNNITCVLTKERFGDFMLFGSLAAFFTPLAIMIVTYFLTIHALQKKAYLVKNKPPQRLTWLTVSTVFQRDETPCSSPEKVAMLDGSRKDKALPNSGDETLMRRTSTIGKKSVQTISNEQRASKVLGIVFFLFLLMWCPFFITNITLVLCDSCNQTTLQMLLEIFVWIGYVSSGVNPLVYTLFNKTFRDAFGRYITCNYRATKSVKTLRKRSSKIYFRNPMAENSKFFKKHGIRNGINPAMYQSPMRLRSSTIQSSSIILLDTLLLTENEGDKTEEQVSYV
Sequence of 5-hydroxytryptamine receptor 1E (P28566 whole entry): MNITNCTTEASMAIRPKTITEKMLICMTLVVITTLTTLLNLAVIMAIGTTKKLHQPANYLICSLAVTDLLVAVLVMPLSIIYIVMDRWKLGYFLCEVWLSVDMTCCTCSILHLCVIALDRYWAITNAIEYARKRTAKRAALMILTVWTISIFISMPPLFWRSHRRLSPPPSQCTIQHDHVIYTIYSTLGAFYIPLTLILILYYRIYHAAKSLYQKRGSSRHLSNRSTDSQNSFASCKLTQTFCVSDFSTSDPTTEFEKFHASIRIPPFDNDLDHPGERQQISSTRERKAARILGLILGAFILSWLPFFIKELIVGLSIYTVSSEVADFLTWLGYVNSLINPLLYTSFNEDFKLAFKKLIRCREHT
Sequence of 5-hydroxytryptamine receptor 7 (P34969 whole entry, the tested form may be a part): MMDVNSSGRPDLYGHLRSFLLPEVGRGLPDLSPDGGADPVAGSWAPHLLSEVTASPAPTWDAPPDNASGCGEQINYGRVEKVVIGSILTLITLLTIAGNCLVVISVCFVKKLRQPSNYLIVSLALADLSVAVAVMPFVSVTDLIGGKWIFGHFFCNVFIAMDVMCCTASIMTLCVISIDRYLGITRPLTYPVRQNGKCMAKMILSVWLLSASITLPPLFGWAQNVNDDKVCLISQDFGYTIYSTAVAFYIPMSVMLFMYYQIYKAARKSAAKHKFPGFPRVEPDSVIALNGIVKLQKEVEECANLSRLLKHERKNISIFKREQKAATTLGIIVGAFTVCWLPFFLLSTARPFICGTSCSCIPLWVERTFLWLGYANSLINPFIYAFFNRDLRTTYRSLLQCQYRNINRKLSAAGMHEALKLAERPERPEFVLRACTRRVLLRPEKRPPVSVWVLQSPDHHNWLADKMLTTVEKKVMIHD

## CCNCCc1ccc(Cl)c(-c2ccccc2OC)c1.Cl
[1]
  MRT inf: 78 min
[2]
  EC50: Not Active
[3]
  Time: 553 s
[4]
  activity at 0.25 h, 10 µM: 88.7%
[5]
  bioavailability: 134%
[6]
  Ki: 2600 nM
[7]
  half-life: 30 min
[8]
  Ki: > 10000 nM
[9]
  Ki: 52 nM
[10]
  activity at 0.25 h, 10 µM: 90.3%
[11]
  Ki: 130 nM
[12]
  AUC(0-t) at 8 h: 32.9 ng·h/mL
[13]
  clearance: 478 mL/min/kg
[14]
  Ki: > 10000 nM
[15]
  Time: 107 s

— ChEMBL document CHEMBL5038590, “Discovery of G Protein-Biased Ligands against 5-HT7R” (J Med Chem, 2021)
